The nature of data set [1]: Lipophilicity, logD of compound at 7.4 by the LC/MS based microscale shake flask method. Format: physicochemical. Conditions: octanol/water, pH 7.4. In outline: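 LogD measured by high-throughput microscale shake flask with LC tandem MS quantitation.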
A short description of data set [2]: Metabolic stability in human liver microsomes assessed as intrinsic clearance at 1 uM measured upto 60 mins by LC-MS/MS analysis. In kind it is ADME, Microsome. The note with it: read-out: CLH. (In general: Microsomes from liver hold many membrane-bound enzymes, among them those of drug oxidation.)
The nature of data set [3]: Metabolic stability in rat liver microsomes assessed as intrinsic clearance at 1 uM measured upto 60 mins by LC-MS/MS analysis. Format: ADME, Microsome. Conditions: read-out: CLH.
A short description of data set [4]: Apparent permeability from apical to basolateral side in MDCK cells at 10 uM incubated for 3 hrs by LC-MS/MS analysis. Conditions: dog. Format: ADME, cell-based, Canis lupus familiaris.
The nature of data set [5]: Clearance in Sprague-Dawley rat at 0.2 mg/kg, iv measured upto 8 hrs by LC-MS/MS analysis. Format: ADME, organism-based. Conditions: in vivo.
A short description of data set [6]: Oral bioavailability in Sprague-Dawley rat at 1 mg/kg measured upto 8 hrs by LC-MS/MS analysis. In kind it is ADME, organism-based. The note with it: in vivo.
Data set [7] can be described thus: Unbound clearance in Sprague-Dawley rat at 1 mg/kg, po measured upto 8 hrs by LC-MS/MS analysis. In kind it is ADME, organism-based. The note with it: in vivo.
Data set [8] is described as follows: Clearance in Beagle dog at 1 mg/kg, iv measured upto 24 hrs by LC-MS/MS analysis. Format: ADME, organism-based, Canis lupus familiaris. The note with it: in vivo.
Data set [9] is described as follows: Oral bioavailability in Beagle dog at 2 mg/kg measured upto 24 hrs by LC-MS/MS analysis. In kind it is ADME, organism-based, Canis lupus familiaris. The note with it: in vivo.
A short description of data set [10]: Metabolic stability in dog Hepatocyte assessed as intrinsic clearance at 1 uM measured upto 60 mins by LC-MS/MS analysis. In kind it is ADME, cell-based, Canis lupus familiaris. Conditions: hepatocytes, read-out: CLH.
Data set [11] can be described thus: Metabolic stability in rat Hepatocyte assessed as intrinsic clearance at 1 uM measured upto 60 mins by LC-MS/MS analysis. Format: ADME, cell-based. The note with it: hepatocytes, read-out: CLH.
Data set [12] is described as follows: Metabolic stability in human Hepatocyte assessed as intrinsic clearance at 1 uM measured upto 60 mins by LC-MS/MS analysis. Format: ADME, cell-based. The note with it: hepatocytes, read-out: CLH.
Data set [13] can be described thus: Metabolic stability in dog liver microsomes assessed as intrinsic clearance at 1 uM measured upto 60 mins by LC-MS/MS analysis. Format: ADME, Canis lupus familiaris, Microsome. Conditions: read-out: CLH.
A short description of data set [14]: Metabolic stability in human Hepatocyte assessed as compound hydrolysis at 5 uM incubated for 3 hrs by LC-MS/MS analysis. Conditions: hepatocytes, read-out: Drug degradation. In kind it is ADME, cell-based. In outline:
(§1)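 Compound incubated at 5 μM in cryopreserved hepatocytes (∼1.0 × 10^6 cells/mL) for 3 h; percent amide hydrolysis determined.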

A short description of data set [15]: Metabolic stability in rat Hepatocyte assessed as compound hydrolysis at 5 uM incubated for 3 hrs by LC-MS/MS analysis. In kind it is ADME, cell-based. The note with it: hepatocytes, read-out: Drug degradation. In a few lines:
as §1

The nature of data set [16]: Metabolic stability in dog Hepatocyte assessed as compound hydrolysis at 5 uM incubated for 3 hrs by LC-MS/MS analysis. Format: ADME, cell-based, Canis lupus familiaris. The note with it: hepatocytes, read-out: Drug degradation. In a few lines: as §1
Data set [17] can be described thus: Oral bioavailability in Beagle dog at 5 mg/kg measured upto 24 hrs by LC-MS/MS analysis. Conditions: in vivo. In kind it is ADME, organism-based, Canis lupus familiaris.

As usually defined, the logD is the decadic logarithm of the distribution of all forms, ionised or not, between an organic phase and buffer at a given pH. Low readings indicate a more hydrophilic compound, high ones a more lipophilic compound. In general, Papp A→B refers to how fast a substance crosses the layer from the apical side. For `Cn1cc(-c2ccnc(-n3ncc4cc(C(C)(C)C)cc(F)c4c3=O)c2CO)cc(NC(=O)[C@H]2C[C@@H]2F)c1=O`, the logD in data set [1] amounted to 3. Also, the CLint scaled at 1 µM came out at 8.5 mL/min/kg in data set [2] and 14 mL/min/kg in data set [3]. For the same molecule, the apparent permeability from apical to basolateral (Papp A→B) at 3 h, 10 µM in data set [4] was 10.8 ×10⁻⁶ cm/s.

Broadly, the clearance is a measure of how efficiently the substance is removed, as volume per time. Read a high clearance as a high capacity for elimination. For the molecule `Cn1cc(-c2ccnc(-n3ncc4cc(C(C)(C)C)cc(F)c4c3=O)c2CO)cc(NC(=O)[C@@H]2C[C@@H]2F)c1=O`, the logD in data set [1] came out at 1.6. Besides, the CLint scaled at 1 µM in [2] was 8 mL/min/kg; in [3], 11 mL/min/kg; in data set [10], less than 21 mL/min/kg; in data set [11], 11 mL/min/kg; in data set [12], 6.2 mL/min/kg; in data set [13], 20 mL/min/kg. For the same molecule, the Papp A→B at 3 h, 10 µM in data set [4] lay within 12.1 to 12.5 ×10⁻⁶ cm/s. Moreover, the clearance was determined as 15 mL/min/kg in data set [5] and 2 mL/min/kg in data set [8]. Also, the bioavailability in data set [6] turned out to be 40%; in [9], 123%. This molecule also came in with a CL free in data set [7] of 326 mL/min/kg. Further, the metabolised at 3 h, 5 µM in [14], in data set [15] and in data set [16] was not above 1% throughout.

Regarding `Cn1cc(-c2ccnc(N3CCn4c(cc5c4CC(C)(C)C5)C3=O)c2CO)cc(NC(=O)C2(F)CC2)c1=O`, in data set [1], the logD is 2.5.

Molecule `Cn1cc(-c2cc(F)cc(-n3ncc4cc(C(C)(C)C)cc(F)c4c3=O)c2CO)cc(NC(=O)[C@H]2C[C@H]2F)c1=O` had a log distribution coefficient (logD) in data set [1] of 2.

For the molecule `Cn1cc(-c2ccnc(-n3ncc4cc(C(C)(C)C)cc(F)c4c3=O)c2CO)cc(NC(=O)[C@@H]2C[C@H]2F)c1=O`, the logD in data set [1] was 2.5. Also, the figures for the CLint scaled at 1 µM in data set [2] and in data set [3] were 4.6 mL/min/kg and 15 mL/min/kg, respectively. In addition, the Papp A→B at 3 h, 10 µM in data set [4] was found to be 14 ×10⁻⁶ cm/s.

As to `Cn1cc(-c2ccnc(N3CCn4c(cc5c4CC(C)(C)C5)C3=O)c2CO)cc(NC(=O)C2CCC2)c1=O`, the logD in [1] was found to be 3.3.

Molecule `Cn1cc(-c2ccnc(N3CCc4c(cc5n4CCCC5)C3=O)c2CO)cc(NC(=O)C2CC2)c1=O` had a logD in [1] of 1.2. In addition, the CLint scaled at 1 µM came out at 9.8 mL/min/kg in data set [2] and 20 mL/min/kg in data set [3].

Consider `COCC(=O)Nc1cc(-c2ccnc(N3CCn4c(cc5c4CC(C)(C)C5)C3=O)c2CO)cn(C)c1=O`, for which the logD in [1] amounted to 1.5.

`CC(C)C(=O)Nc1cc(-c2ccnc(N3CCn4c(cc5c4CC(C)(C)C5)C3=O)c2CO)cn(C)c1=O` displayed a logD in [1] of 3.2.

The molecule `Cn1cc(-c2ccnc(N3CCn4c(cc5c4CC(C)(C)C5)C3=O)c2CO)cc(NC(=O)C2COC2)c1=O` showed a log distribution coefficient (logD) in [1] of 2.2.

Regarding `Cn1cc(-c2ccnc(-n3ncc4cc(C(C)(C)C)cc(F)c4c3=O)c2CO)cc(NC(=O)C2CC2)c1=O`, the logD in data set [1] worked out at 2.5. Moreover, the CLint scaled at 1 µM worked out at 3.2 mL/min/kg in data set [2] and 13 mL/min/kg in [3]. Further, the apparent permeability from apical to basolateral (Papp A→B) at 3 h, 10 µM in [4] turned out to be 13.5 ×10⁻⁶ cm/s.

`Cn1cc(-c2ccnc(N3CCn4c(cc5c4CC(C)(C)C5)C3=O)c2CO)cc(NC(=O)C2(O)CC2)c1=O` returned a logD in data set [1] of 1.8.

For the molecule `Cn1cc(-c2cc(F)cc(-n3ncc4cc(C(C)(C)C)cc(F)c4c3=O)c2CO)cc(NC(=O)[C@@H]2C[C@@H]2F)c1=O`, in data set [1], the logD was found to be 2.8.

On to `Cn1cc(-c2ccnc(N3CCn4c(cc5c4CC(C)(C)C5)C3=O)c2CO)cc(NC(=O)c2cccnc2)c1=O`, for which the logD in [1] was 2.

In [1], `Cn1cc(-c2ccnc(N3CCn4c(cc5c4CC(C)(C)C5)C3=O)c2CO)cc(NC(=O)[C@@H]2C[C@@H]2F)c1=O` yielded a logD of 2.5.

For the molecule `Cn1cc(-c2ccnc(N3CCn4c(cc5c4CC(C)(C)C5)C3=O)c2CO)cc(NC(=O)[C@H]2C[C@H]2F)c1=O`, the logD in data set [1] turned out to be 2.3.

As to `Cn1cc(-c2ccnc(N3CCn4c(cc5c4CC(C)(C)C5)C3=O)c2CO)cc(NC(=O)C2CC2)c1=O`, the log distribution coefficient (logD) in [1] was found to be 3. Moreover, the CLint scaled at 1 µM came out at 5.3 mL/min/kg in data set [2] and 7.2 mL/min/kg in [3].

Molecule `Cn1cc(-c2ccnc(N3CCn4c(cc5c4CC(C)(C)C5)C3=O)c2CO)cc(NC(=O)[C@@H]2CCCO2)c1=O` returned a logD in data set [1] of 2.1.

Turning to `CC(=O)Nc1cc(-c2ccnc(N3CCn4c(cc5c4CC(C)(C)C5)C3=O)c2CO)cn(C)c1=O`, the logD in [1] is 2.1.

Regarding `Cn1nc(-c2ccnc(-n3ncc4cc(C(C)(C)C)cc(F)c4c3=O)c2CO)cc(NC(=O)[C@@H]2C[C@@H]2F)c1=O`, the logD in data set [1] was determined as 1.7. For the same molecule, the figures for the CLint scaled at 1 µM in data set [2] and in data set [3] were 7.4 mL/min/kg and 16 mL/min/kg, respectively.

As to `Cn1cc(-c2ccnc(N3CCn4c(cc5c4CC(C)(C)C5)C3=O)c2CO)cc(NC(=O)CC2CC2)c1=O`, the logD in data set [1] came to 3.4.

In data set [1], `Cn1cc(-c2ccnc(-n3ncc4cc(C(C)(C)C)cc(F)c4c3=O)c2CO)nc(NC(=O)[C@@H]2C[C@@H]2F)c1=O` showed a logD of 1.3. Moreover, the values for the CLint scaled at 1 µM in data set [2] and in data set [3] were less than 3.9 mL/min/kg and 13 mL/min/kg, respectively.

In data set [1], `Cn1cc(-c2ccnc(N3CCn4c(cc5c4CC(C)(C)C5)C3=O)c2CO)cc(NC(=O)CN2CCOCC2)c1=O` registered a logD of 2.3.

In data set [1], `Cn1cc(-c2ccnc(-n3ncc4cc(C(C)(C)C)cc(F)c4c3=O)c2CO)cc(NC(=O)[C@H]2C[C@H]2F)c1=O` came in with a logD of 2. Also, the values for the CLint scaled at 1 µM in data set [2] and in [3] were 5.5 mL/min/kg and 11 mL/min/kg, respectively. In addition, the Papp A→B at 3 h, 10 µM in data set [4] is 6.4 ×10⁻⁶ cm/s.

In data set [1], `CCC(=O)Nc1cc(-c2ccnc(N3CCn4c(cc5c4CC(C)(C)C5)C3=O)c2CO)cn(C)c1=O` showed a logD of 2.5.

`Cn1cc(-c2ccnc(-n3ncc4c5c(sc4c3=O)CCCC5)c2CO)cc(NC(=O)C2CC2)c1=O` had a log distribution coefficient (logD) in data set [1] of 2.1. The results for the CLint scaled at 1 µM in data set [2] and in data set [3] were 7.4 mL/min/kg and 8.4 mL/min/kg, respectively.

Regarding `CCCC(=O)Nc1cc(-c2ccnc(N3CCn4c(cc5c4CC(C)(C)C5)C3=O)c2CO)cn(C)c1=O`, in data set [1], the log distribution coefficient (logD) was determined as 2.6.

On to `C[C@H]1CN(C2COC2)CCN1c1ccc(Nc2cc(-c3ccnc(N4CCn5c(cc6c5CC(C)(C)C6)C4=O)c3CO)cn(C)c2=O)nc1` [FENEBRUTINIB], for which the log distribution coefficient (logD) in data set [1] was determined as 1.6. For the same molecule, the CLint scaled at 1 µM in data set [2] was 9.5 mL/min/kg; in [3] it was 14 mL/min/kg; in data set [10], less than 21 mL/min/kg; in data set [11] it was 10 mL/min/kg; in data set [12], 9.3 mL/min/kg; in data set [13], 29 mL/min/kg. Also, the Papp A→B at 3 h, 10 µM in data set [4] turned out to be 15.1 ×10⁻⁶ cm/s. The values for the clearance in data set [5] and in data set [8] were 22 mL/min/kg and 12 mL/min/kg, respectively. The bioavailability came to 96% in data set [6] and 130% in [17]. The CL free in [7] amounted to 314 mL/min/kg.

Values taken from ChEMBL document CHEMBL4619817, “Stereochemical Differences in Fluorocyclopropyl Amides Enable Tuning of Btk Inhibition and Off-Target Activity” (ACS Med Chem Lett, 2020).
